pKi: −log10 of the molar value.
Key:
[1] = target: T1, Alpha-1B adrenergic receptor (Homo sapiens, UniProt P35368); test: Displacement of [3H]prazosin from human cloned alpha1B adrenoceptor expressed in CHO cell membranes after 30 mins by liquid scintillation counter
T1 sequence (P35368 whole entry): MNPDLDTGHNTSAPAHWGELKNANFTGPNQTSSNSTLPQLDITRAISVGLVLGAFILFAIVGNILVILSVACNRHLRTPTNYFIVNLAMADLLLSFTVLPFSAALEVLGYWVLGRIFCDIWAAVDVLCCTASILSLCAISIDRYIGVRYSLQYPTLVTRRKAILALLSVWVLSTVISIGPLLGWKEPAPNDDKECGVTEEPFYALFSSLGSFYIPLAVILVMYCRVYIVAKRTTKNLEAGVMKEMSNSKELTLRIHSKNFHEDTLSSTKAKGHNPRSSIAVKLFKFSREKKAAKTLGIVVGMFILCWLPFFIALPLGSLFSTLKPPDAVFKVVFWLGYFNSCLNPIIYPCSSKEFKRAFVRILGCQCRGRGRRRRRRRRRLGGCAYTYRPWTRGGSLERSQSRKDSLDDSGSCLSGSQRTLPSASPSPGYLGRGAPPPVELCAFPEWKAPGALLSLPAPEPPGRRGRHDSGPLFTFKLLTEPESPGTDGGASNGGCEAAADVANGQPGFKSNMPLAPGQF

[2] = target: T2, 5-hydroxytryptamine receptor 1A (Rattus norvegicus, UniProt P19327); test: Displacement of [3H]-8-OH-DPAT from 5-HT1A receptor in rat hippocampal membranes after 30 mins by liquid scintillation counting; assay type: cell membranes, Hippocampus, Membrane
T2 sequence (P19327 whole entry): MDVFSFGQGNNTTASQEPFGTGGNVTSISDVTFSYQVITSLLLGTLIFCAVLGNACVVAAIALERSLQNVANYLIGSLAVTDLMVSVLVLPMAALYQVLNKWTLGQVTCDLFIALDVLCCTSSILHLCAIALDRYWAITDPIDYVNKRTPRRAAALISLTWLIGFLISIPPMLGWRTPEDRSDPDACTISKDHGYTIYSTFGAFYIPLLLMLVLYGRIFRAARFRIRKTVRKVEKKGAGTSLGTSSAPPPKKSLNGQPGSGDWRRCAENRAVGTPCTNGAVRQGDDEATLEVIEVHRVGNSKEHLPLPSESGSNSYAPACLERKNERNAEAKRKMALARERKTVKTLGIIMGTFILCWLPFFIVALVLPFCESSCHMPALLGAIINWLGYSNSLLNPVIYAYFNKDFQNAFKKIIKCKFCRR
How it was run: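 Crude rat hippocampal membranes in Tris-HCl 50 mM, pH 7.7, with pargyline and 4 mM CaCl2. […] Stopped by GF/B filtration, then scintillation counting. Ki from IC50 via Cheng–Prusoff; ≥3 experiments in triplicate.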

pKi [1] | pKi [2] | SMILES
8.66 | 8.77 | COc1cccc(OC)c1OCCNC[C@H]1COc2cccc(Cl)c2O1.Cl
8.56 | 9.07 | COc1cccc(OC)c1OCCNC[C@H]1COc2cccc(OC)c2O1.Cl
8.62 | 8.85 | COc1cccc(OC)c1OCCNC[C@H]1COc2cccc(F)c2O1.Cl
7.51 | 9.00 | COc1cccc(OC)c1OCCNC[C@H]1COc2cccc(O)c2O1.Cl
6.35 | 7.54 | COc1cccc(OC)c1OCCNC[C@H]1COc2c(OC)cccc2O1.Cl

Reference: ChEMBL document CHEMBL2150980 (Eur J Med Chem, 2012)
